Data from ChEMBL document CHEMBL3804761, “Synthesis of a stable and orally bioavailable englerin analogue” (Bioorg Med Chem Lett, 2016).

Tests used:
Assay type in all cases: functional
[1] = Growth inhibition of human LOXIMVI cells incubated for 48 hrs by sulforhodamine B assay; conditions: LOX IMVI
Method in brief: (§1)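 NCI 60-cell-line panel, standard protocol. Cells exposed to compound for two days, growth read by sulforhodamine B staining. Tested at five 10-fold dilutions, top concentration 100 µM, to give dose-response curves.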

[2] = Growth inhibition of human RXF393 cells assessed as cell growth at 10 uM incubated for 48 hrs by sulforhodamine B assay relative to control; conditions: RXF 393, 48 h, read-out: Activity
Method in brief: (§2)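 Run in the standard NCI 60-cell-line screen. Cells were exposed to drug for two days, and the read-out was sulforhodamine B staining. Compound was tested at a single final concentration of 10 µM in every line, and results are reported as growth percent.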

Malme-3M [3] = assay: Growth inhibition of human MALME-3M cells incubated for 48 hrs by sulforhodamine B assay; method in brief: as §1
A549 [4] = assay: Growth inhibition of human A549/ATCC cells incubated for 48 hrs by sulforhodamine B assay; conditions: A549, 48 h; method in brief: as §1
MDA-MB-435 [5] = assay: Growth inhibition of human MDA-MB-435 cells incubated for 48 hrs by sulforhodamine B assay; conditions: MDA-MB-435, 48 h; method in brief: as §1
NCI-H226 = assay: Growth inhibition of human NCI-H226 cells incubated for 48 hrs by sulforhodamine B assay; conditions: NCI-H226, 48 h; method in brief: as §1
[6] = Growth inhibition of human COLO205 cells incubated for 48 hrs by sulforhodamine B assay; conditions: COLO 205, 48 h; method in brief: as §1
MCF7 = assay: Growth inhibition of human MCF7 cells assessed as cell growth at 10 uM incubated for 48 hrs by sulforhodamine B assay relative to control; conditions: MCF7, 48 h, read-out: Activity; method in brief: as §2
A549 [7] = assay: Growth inhibition of human A549/ATCC cells assessed as cell growth at 10 uM incubated for 48 hrs by sulforhodamine B assay relative to control; conditions: A549, 48 h, read-out: Activity; method in brief: as §2
ACHN = assay: Growth inhibition of human ACHN cells incubated for 48 hrs by sulforhodamine B assay; method in brief: as §1
[8] = Growth inhibition of human HCT15 cells incubated for 48 hrs by sulforhodamine B assay; conditions: HCT-15, 48 h; method in brief: as §1
[9] = Growth inhibition of human Hs 578T cells assessed as cell growth at 10 uM incubated for 48 hrs by sulforhodamine B assay relative to control; conditions: read-out: Activity
NCI-H460 = assay: Growth inhibition of human NCI-H460 cells assessed as cell growth at 10 uM incubated for 48 hrs by sulforhodamine B assay relative to control; conditions: NCI-H460, 48 h, read-out: Activity; method in brief: as §2
SK-MEL-5 = assay: Growth inhibition of human SK-MEL-5 cells assessed as cell growth at 10 uM incubated for 48 hrs by sulforhodamine B assay relative to control; conditions: SK-MEL-5, 48 h, read-out: Activity; method in brief: as §2
CCRF-CEM = assay: Growth inhibition of human CCRF-CEM cells assessed as cell growth at 10 uM incubated for 48 hrs by sulforhodamine B assay relative to control; conditions: read-out: Activity
Method in brief: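 Single-dose screen in the NCI 60-cell-line panel at one final concentration of 10 µM. Two-day drug exposure with a sulforhodamine B endpoint. Values are growth percent for each cell line.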

[10] = Growth inhibition of human HCT116 cells incubated for 48 hrs by sulforhodamine B assay; conditions: HCT-116, 48 h; method in brief: as §1
MDA-MB-435 [11] = assay: Growth inhibition of human MDA-MB-435 cells assessed as cell growth at 10 uM incubated for 48 hrs by sulforhodamine B assay relative to control; conditions: MDA-MB-435, 48 h, read-out: Activity; method in brief: as §2
[12] = Growth inhibition of human SKOV3 cells incubated for 48 hrs by sulforhodamine B assay; conditions: SK-OV-3, 48 h
Method in brief: (§3)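 Tested in the standard NCI 60-cell-line protocol with two-day drug exposure and a sulforhodamine B endpoint. Compounds were first screened at a single final concentration of 10 µM, reported as growth percent. They were then run as five 10-fold dilutions starting from a high concentration of 100 µM to give dose-response curves.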

Malme-3M [13] = assay: Growth inhibition of human MALME-3M cells assessed as cell growth at 10 uM incubated for 48 hrs by sulforhodamine B assay relative to control; conditions: read-out: Activity; method in brief: as §2
[14] = Growth inhibition of human SF295 cells incubated for 48 hrs by sulforhodamine B assay; conditions: SF-295, 48 h; method in brief: as §1
[15] = Growth inhibition of human TK10 cells incubated for 48 hrs by sulforhodamine B assay; conditions: TK-10, 48 h; method in brief: as §3
[16] = Growth inhibition of human SF295 cells assessed as cell growth at 10 uM incubated for 48 hrs by sulforhodamine B assay relative to control; conditions: SF-295, 48 h, read-out: Activity; method in brief: as §2
[17] = Growth inhibition of human IGROV1 cells assessed as cell growth at 10 uM incubated for 48 hrs by sulforhodamine B assay relative to control; conditions: IGROV-1, 48 h, read-out: Activity; method in brief: as §2
SK-MEL-28 = assay: Growth inhibition of human SK-MEL-28 cells assessed as cell growth at 10 uM incubated for 48 hrs by sulforhodamine B assay relative to control; conditions: SK-MEL-28, 48 h, read-out: Activity; method in brief: as §2
[18] = Growth inhibition of human OVCAR3 cells incubated for 48 hrs by sulforhodamine B assay; conditions: OVCAR-3, 48 h; method in brief: as §1
[19] = Growth inhibition of human HCT15 cells assessed as cell growth at 10 uM incubated for 48 hrs by sulforhodamine B assay relative to control; conditions: HCT-15, 48 h, read-out: Activity; method in brief: as §2
U-251 = assay: Growth inhibition of human U251 cells assessed as cell growth at 10 uM incubated for 48 hrs by sulforhodamine B assay relative to control; conditions: U-251, 48 h, read-out: Activity
Method in brief: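 NCI 60-cell line standard protocol, one-dose screen: single final concentration 10 µM, 2-day drug exposure, sulforhodamine B (SRB) endpoint; read-out is growth percent relative to untreated control.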

NCI-H23 = assay: Growth inhibition of human NCI-H23 cells incubated for 48 hrs by sulforhodamine B assay; conditions: NCI-H23, 48 h; method in brief: as §1
[20] = read-out: pLC50 (the source's name) (converted)

CC(C)[C@@]12C[C@@H](NC(=O)CO)[C@@](C)(O1)[C@@H]1CC[C@@H](C)[C@H]1[C@@H]2OC(=O)/C=C/c1ccccc1
GI50 [1]: 14.5 µM | LC50 [1]: > 50.1 µM | TGI ([1]; read-out: pTGI (converted)): > 50.1 µM | growth at 10 µM [2]: 63.3% | GI50 (Malme-3M [3]): 20.9 µM | LC50 (Malme-3M [3]): > 50.1 µM | TGI (Malme-3M [3]; read-out: pTGI (converted)): > 50.1 µM | GI50 (A549 [4]): 13.5 µM | LC50 (A549 [4]): > 50.1 µM | TGI (A549 [4]; read-out: pTGI (converted)): > 50.1 µM | GI50 (MDA-MB-435 [5]): 18.2 µM | LC50 (MDA-MB-435 [5]): > 50.1 µM | TGI (MDA-MB-435 [5]; read-out: pTGI (converted)): > 50.1 µM | GI50 (NCI-H226): 25.1 µM | LC50 (NCI-H226): > 50.1 µM | TGI (NCI-H226; read-out: pTGI (converted)): > 50.1 µM | GI50 [6]: 10.7 µM | CC50 [6, 20]: > 50.1 µM | TGI ([6]; read-out: pTGI (converted)): 26.3 µM | growth at 10 µM (MCF7): 94.4% | growth at 10 µM (A549 [7]): 91.7% | GI50 (ACHN): 3.98 µM | LC50 (concentration killing 50% of cells) (ACHN): > 50.1 µM | TGI (ACHN; read-out: pTGI (converted)): 35.5 µM | GI50 [8]: 16.6 µM | LC50 [8]: > 50.1 µM | TGI ([8]; read-out: pTGI (converted)): > 50.1 µM | growth at 10 µM [9]: 9% | growth at 10 µM (NCI-H460): 108% | growth at 10 µM (SK-MEL-5): 90.6% | growth at 10 µM (CCRF-CEM): 99.8% | GI50 [10]: 10.7 µM | LC50 [10]: > 50.1 µM | TGI ([10]; read-out: pTGI (converted)): 38 µM | growth at 10 µM (MDA-MB-435 [11]): 94.6% | GI50 [12]: > 50.1 µM | LC50 [12]: > 50.1 µM | TGI ([12]; read-out: pTGI (converted)): > 50.1 µM | growth at 10 µM (Malme-3M [13]): 95.2% | GI50 [14]: 18.6 µM | LC50 (concentration causing 50% net cell kill) [14]: > 50.1 µM | TGI ([14]; read-out: pTGI (converted)): > 50.1 µM | GI50 [15]: 28.8 µM | CC50 [15, 20]: > 50.1 µM | TGI ([15]; read-out: pTGI (converted)): > 50.1 µM | growth at 10 µM [16]: 90.6% | growth at 10 µM [17]: 106% | growth at 10 µM (SK-MEL-28): 112% | GI50 [18]: 14.8 µM | LC50 [18]: > 50.1 µM | TGI ([18]; read-out: pTGI (converted)): 49 µM | growth at 10 µM [19]: 108% | growth at 10 µM (U-251): 92.3% | GI50 (NCI-H23): 14.8 µM | LC50 (NCI-H23): > 50.1 µM | TGI (NCI-H23; read-out: pTGI (converted)): > 50.1 µM
